# VLA-4 inh: inhibition in a human VLA-4 binding assay | AID 2557 | 0.2% of 330,000 active | inhibition, % (about 7 µM as worked out from the volumes in the protocol) | VLA-4 expressing cells, ligand binding flow cytometry; in the data active means inhibition above about 50%
# Granule exo inh: lytic granule exocytosis inhibition | AID 651702 | inhibition, % at 10 µM | TALL-104 LAMP-1 surface exposure, flow cytometry; cells stimulated with thapsigargin and PMA | 0.66% of 360,000 active;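 active means inhibition above about 55%, limit read from the data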
# MT1-MMP act inh: MT1-MMP (human) activation inhibition. AID 651647. 0.061% of 360,000 active. P50281. HT1080 RFP-PRO-GFP cells, GFP/RFP ratio fluorescence, overnight; percent of plate control window, DMSO zero. GFP/RFP ratio change, % at 20 µM;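 active means GFP/RFP ratio change of at least 30% with cell ATP level not reduced by more than half and red fluorescence within 50% of control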
#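 Test system: HT1080 cells expressing an RFP-PRO-GFP fluorescent reporter construct / Compound dosing: single-point 20 µM compound, 1% DMSO / Schedule: cells overnight before dosing, compound overnight, 37 °C, 5% CO2 / Evaluation: GFP/RFP fluorescence ratio / Control set: DMSO and RFP-L50D-GFP cell wells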
# ABCB6 inh 2: inhibitors of human ABC transporter ABCB6. Q9NP58. K562-ABCB6 porphyrin accumulation, flow cytometry, 1 h; hits give low values. fluorescence ratio to DMSO, % at 10 µM. 0.19% of 360,000 active. AID 602162;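 active means fluorescence ratio to DMSO below 75%, the collection mean minus 3 SD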;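 further: signal is porphyrin accumulated inside mitochondria; 100% equals median channel fluorescence of DMSO control wells; lower ratio means ABCB6 inhibition with less porphyrin fluorescence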
# Target sequence (Q9NP58 whole entry, looked up): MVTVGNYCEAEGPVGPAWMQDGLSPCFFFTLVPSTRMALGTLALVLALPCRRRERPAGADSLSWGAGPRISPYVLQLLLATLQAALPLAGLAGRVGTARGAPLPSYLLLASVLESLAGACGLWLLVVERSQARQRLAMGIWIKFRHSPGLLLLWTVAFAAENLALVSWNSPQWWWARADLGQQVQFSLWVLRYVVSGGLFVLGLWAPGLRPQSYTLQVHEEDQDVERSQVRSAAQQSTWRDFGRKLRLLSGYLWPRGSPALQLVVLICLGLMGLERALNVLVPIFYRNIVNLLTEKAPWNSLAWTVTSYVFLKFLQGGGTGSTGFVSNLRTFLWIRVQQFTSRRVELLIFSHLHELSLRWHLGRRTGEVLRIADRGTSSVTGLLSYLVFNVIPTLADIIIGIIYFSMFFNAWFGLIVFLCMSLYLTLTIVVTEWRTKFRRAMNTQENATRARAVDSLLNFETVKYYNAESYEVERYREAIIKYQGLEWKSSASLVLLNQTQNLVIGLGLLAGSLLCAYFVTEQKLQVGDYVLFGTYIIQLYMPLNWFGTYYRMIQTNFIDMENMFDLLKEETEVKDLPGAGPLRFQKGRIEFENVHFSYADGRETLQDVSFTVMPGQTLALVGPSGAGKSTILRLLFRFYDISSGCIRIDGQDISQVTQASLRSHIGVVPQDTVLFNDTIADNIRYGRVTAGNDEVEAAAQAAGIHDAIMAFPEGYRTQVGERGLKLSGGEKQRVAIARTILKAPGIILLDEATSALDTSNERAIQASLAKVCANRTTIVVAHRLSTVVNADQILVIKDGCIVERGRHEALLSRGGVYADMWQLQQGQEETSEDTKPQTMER
# DAGLB inh: diacylglycerol lipase beta (human) inhibition | Q8NCG7 | HEK293T DAGLB membrane lysate, EnzChek fluorogenic substrate | inhibition, % at 5.17 µM | 0.059% of 340,000 active; in the data active means inhibition above about 34%;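 further: 0% = enzyme with vehicle and 100% = wells lacking enzyme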
# FGF22 binding: binders of recombinant human FGF22 by thermal shift | SYPRO orange fluorescence; percent of sucrose octasulfate shift, DMSO zero | activity (Tm shift, normalised), % at 9.99 µM | 1.5% of 340,000 active;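 active means mean Tm shift, scaled 0 neutral to 100 positive control, at about 1.3% or above, every replicate too, limit read from the data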
# * marks the source's active call; other numbers are inactive results; x = not tested or not shown. In the library only some 2% were active in any assay of this set; here they are far more common.
SMILES,VLA-4 inh,Granule exo inh,MT1-MMP act inh,ABCB6 inh 2,DAGLB inh,FGF22 binding
O=C(COc1ccccc1Br)Nc1ccccc1C(F)(F)F,-3.7,12.3,6.2,98.0,-9.3,43.0*
Cc1cc(NC(=O)c2ccccc2F)nc2c1c(=O)oc1ccccc12,-4.9,1.2,1.0,92.0,-1.1,43.9*
CN(c1cccc(NC(=O)c2ccc(C(C)(C)C)cc2)c1)S(C)(=O)=O,28.9,12.6,0.0,91.0,-0.3,42.9*
CCc1ccc(C(=O)CN2C(=O)NC(C)(c3ccc(C)cc3)C2=O)cc1 (centres undefined),-4.6,0.0,2.8,102.0,-2.4,43.4*
COC(=O)c1oc2ccccc2c1NC(=O)c1ccccc1O,0.9,-4.1,-6.3,88.0,-7.9,43.2*
CN1CCN(C(=O)/C(=C/c2ccc(F)cc2)c2ccsc2)CC1,-0.1,-0.9,3.5,93.0,1.9,42.9*
CCCCn1ccnc1C(=O)c1cc(S(=O)(=O)N2CCOCC2)ccc1C,-6.0,14.5,16.3,97.0,-2.6,x
O=C(Nc1ccccc1F)C(=Cc1sc(N2CCOCC2)nc1-c1ccccc1)C(=O)Nc1ccccc1F,-10.2,-0.7,-84.6,128.0,-2.0,43.7*
CC(C)c1onc(C(=O)Nc2cccc(Cl)c2)c1[N+](=O)[O-],8.9,2.9,-2.2,105.0,-8.3,43.4*
Cc1cc(NC(=O)COc2cccc(C)c2C)no1,3.0,0.8,-0.6,94.0,-2.4,0.0
CCS(=O)(=O)c1nc(S(=O)(=O)c2ccc(Cl)cc2)c(NCc2ccccn2)s1,40.0,14.1,-3.9,100.0,-1.3,43.6*
CCCN(C(=O)CSc1nnnn1C)C1CCS(=O)(=O)C1 (centres undefined),1.6,-2.3,1.0,96.0,0.4,42.9*
Cc1ccc(C(=O)c2cc3c(cc2N)OCCO3)cc1,9.4,-2.1,1.6,102.0,-3.7,-0.5
CN(C)C(=O)C[C@H]1C[C@@H]2c3cc(NS(C)(=O)=O)ccc3O[C@@H]2[C@@H](CO)O1,x,x,x,x,x,-0.2
Cc1ccc(S(=O)(=O)NCC(=O)NCC(=O)OCC(=O)NC(=O)NC(C)(C)C)cc1C,-1.8,-0.3,1.0,94.0,0.6,43.0*
CCCCNc1cc(NC(C)=O)cc2cc(OC)c(OC)cc12,-30.4,16.4,-58.7,104.0,0.8,x
CS(=O)(=O)c1ccc(C(=O)OCc2nnc(-c3ccc(Cl)cc3)o2)cc1[N+](=O)[O-],11.8,59.7*,-1.9,99.0,-10.0,x
Cc1ccc(Cl)cc1NC(=S)NCc1cccn1C,27.4,-2.8,2.9,73.0*,-0.2,x
CCOC(=O)/C(N=Nc1c(C)n(C)n(-c2ccccc2)c1=O)=C(/O)c1ccccc1,-0.2,-1.1,6.1,94.0,0.2,43.3*
O=C(CCN1CCCCC1)NCC[C@@H]1CC[C@@H](NC(=O)C2CCC2)[C@H](CO)O1,x,x,x,x,x,-0.7
Cc1ccc(-c2nnc(SCC(=O)NCC3CCCO3)nc2-c2ccc(C)cc2)cc1 (centres undefined),x,-14.8,-2.5,103.0,1.2,0.0
CCOC(=O)Cn1c(=O)oc2cc(S(=O)(=O)NCCc3ccc(C)cc3)ccc21,40.8,-1.9,0.5,99.0,2.6,-0.3
Cc1ccccc1NS(=O)(=O)c1ccc2[nH]c(=O)[nH]c2c1,1.7,2.0,1.6,96.0,x,42.9*
O=C(Nc1cccc(Cl)c1)N1C[C@H]2[C@@H](c3ccccc31)[C@@H](CO)N2Cc1cccnc1,x,x,x,x,x,-0.4
O=C(CSc1nnc(-c2ccccc2O)o1)Oc1ccc(Br)cc1,8.1,7.8,1.2,101.0,-4.8,x
SMILES,VLA-4 inh,Granule exo inh,MT1-MMP act inh,ABCB6 inh 2,DAGLB inh,FGF22 binding
CCOc1ccccc1OCC(=O)NNC(=O)Cn1cnc2c1c(=O)n(C)c(=O)n2C,-5.1,-2.5,-3.8,101.0,-0.8,44.1*
C[C@@H]1CN([C@@H](C)CO)C(=O)c2cc(N(C)C)ccc2O[C@@H](C)CCCCO[C@H]1CN(C)C(=O)CCC(F)(F)F,x,x,x,x,x,0.0
C/C(N)=C(/C#N)C(=O)COC(=O)CNS(=O)(=O)c1ccc2ccccc2c1,2.5,-0.2,-2.8,95.0,2.2,-0.2
C[C@@H](NC(=O)/C(C#N)=C/c1ccc(O)c(O)c1)c1ccccc1,-4.5,-1.5,-0.7,96.0,22.6,-0.7
CN(C)/C=C(/C(=O)c1ccc(Cl)c(Cl)c1)S(C)(=O)=O,11.9,1.5,-1.4,94.0,-1.8,43.6*
O=C(C[C@H]1C[C@H]2c3cc(NC(=O)Nc4ccccc4)ccc3O[C@H]2[C@H](CO)O1)NC1CCCCC1,x,x,x,x,x,0.0
CCCCNC(=O)c1onc(CSc2ccc(Cl)cc2)c1C(=O)NCCCC,-0.2,70.4*,-1.3,96.0,-10.2,35.1*
O=C(CN1C(=O)/C(=C/c2cccc(Br)c2)SC1=S)Nc1cccnc1,3.0,-1.2,3.3,107.0,3.5,43.8*
C[C@@H]1CN([C@H](C)CO)C(=O)Cc2cc(NS(=O)(=O)c3cn(C)cn3)ccc2O[C@H]1CN(C)C(=O)Nc1ccccc1,x,x,x,x,x,-0.1
C[C@H]1CN([C@@H](C)CO)C(=O)c2cc(NC(=O)Cn3cnnn3)ccc2O[C@@H]1CN(C)Cc1ccc(Oc2ccccc2)cc1,x,x,x,x,x,0.2
O=S(=O)(c1ccc(NC(=S)Nc2ccc3c(c2)OCO3)cc1)N1CCOCC1,-0.6,-3.0,-9.7,106.0,1.2,x
Cc1c(Cl)cnn1CC(=O)NC1C(=O)N2C(C(=O)O)=C(CSc3nnnn3C)CSC12 (centres undefined),-0.4,15.9,-5.4,96.0,-0.6,43.3*
C[C@@H]1CN([C@H](C)CO)C(=O)c2cc(NC(=O)CCCN(C)C)ccc2O[C@H]1CN(C)S(=O)(=O)c1ccc(F)cc1,x,x,x,x,x,0.2
COCc1cc(C)n(CC(=O)N2CCCC2)c(=O)c1C#N,-6.1,1.3,-1.2,100.0,-2.8,x
CC(C)(C)N1CC(C(=O)Nc2ccc(S(N)(=O)=O)cc2)CC1=O (centres undefined),11.8,-4.9,-1.1,103.0,-3.7,0.1
C[C@@H]1CCCCO[C@H](CN(C)S(C)(=O)=O)[C@H](C)CN([C@@H](C)CO)C(=O)c2cc(NS(=O)(=O)c3ccc(Cl)cc3)ccc2O1,x,x,x,x,x,-0.2
Cc1ccnc(SCC(=O)O)n1,9.6,-5.3,8.3,98.0,-1.7,x
O=c1cccc2n1Cc1cc3ccccc3nc1-2,-9.0,-6.2,x,99.0,-6.4,43.7*
Cn1ncc2c(Nc3ccc(Br)cc3)nc(Nc3ccc(Br)cc3)nc21,4.7,-6.4,-6.5,96.0,-4.9,-0.3
Nn1c(SCC(=O)N2CCOCC2)nnc1-c1ccc(Cl)cc1Cl,8.7,-1.7,2.5,83.0,-0.8,x
O=C(N[C@H]1CC[C@H](CCNS(=O)(=O)c2ccc(F)cc2)O[C@@H]1CO)c1ccccn1,x,x,x,x,x,-0.2
C[C@@H]1CCCCO[C@@H](CN(C)Cc2ccccc2)[C@H](C)CN([C@@H](C)CO)C(=O)c2cc(NC(=O)Nc3ccc(F)cc3)ccc2O1,x,x,x,x,x,-0.3
NC(=O)c1cc(C(=O)c2ccc(Cl)cc2Cl)c[nH]1,7.5,3.3,-7.4,96.0,-3.7,43.9*

# Assay outcomes as filed in PubChem BioAssay.
